NPY Y2 blocker: blocks the human neuropeptide Y Y2 receptor | NPY-Y2 expressing cells, antagonist mode | inhibition, % at 2.7 µM | 140,000 compounds, 0.99% hits | AID 793; in the data active = inhibition above about 17%;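 note: 0% = vehicle with agonist challenge and 100% = reference antagonist with challenge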
Target sequence (P49146 whole entry, looked up): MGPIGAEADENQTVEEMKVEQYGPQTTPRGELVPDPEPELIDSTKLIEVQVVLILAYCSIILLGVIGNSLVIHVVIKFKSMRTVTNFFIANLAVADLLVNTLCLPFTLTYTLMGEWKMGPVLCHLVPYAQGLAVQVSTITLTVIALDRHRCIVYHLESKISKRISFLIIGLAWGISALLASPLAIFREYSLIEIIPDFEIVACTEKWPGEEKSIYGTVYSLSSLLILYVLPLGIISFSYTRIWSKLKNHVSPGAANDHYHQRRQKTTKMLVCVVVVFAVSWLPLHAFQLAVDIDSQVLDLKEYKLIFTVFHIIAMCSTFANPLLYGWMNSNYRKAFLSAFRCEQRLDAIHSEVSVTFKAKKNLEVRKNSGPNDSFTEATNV
MT stabilizer: microtubule stabilizers in HeLa cells; HeLa tubulin immunostaining HCS, 24 h; share of cells brighter than vehicle mean+2SD; % tubulin-high responders, % at 10 µM; 200,000 compounds, 0.83% hits;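 active = plate Z-score above 3 for both tubulin-high and condensed-nucleus cell shares, with cell loss under 80%, at 10 µM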;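 note: anti alpha tubulin signal scored within the nucleus-defined area of each cell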
b-catenin transl: alters nuclear translocation of beta-catenin in HeLa cells | 190,000 compounds, 0.3% hits | nuclear translocation activity, % at 5 µM | immunofluorescence imaging | AID 1665;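 active = nuclear translocation activity above 50% at 5 µM, with a well cell count of 50 or more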;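 note: per-cell ratio of nuclear to cytoplasmic median beta-catenin stain intensity; plate controls were DMSO negative control for no effect and GSK-3 inhibitor IX positive control for full effect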
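test system = HeLa cells, endogenous beta-catenin | dosing = single 5 µM dose plus 0.02–20 µM confirmation series | times = compound treatment 24 h, 37°C, 5% CO2 | technique = beta-catenin immunofluorescence imaging with DAPI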
NPY-Y1 antag: antagonists of human neuropeptide Y receptor Y1 | P25929 | HEK293-CNG Y1 cells, membrane potential fluorescence; NPY at EC95, then isoproterenol | inhibition, % at 3.6 µM | 200,000 compounds, 1% hits | AID 1040;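 active = inhibition above the campaign mean inhibition of all tested compounds plus 3 SD, cut at about 20% in these data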;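 note: 0% = DMSO wells given NPY plus isoproterenol and 100% = isoproterenol alone without NPY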
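Material: HEK293 cells co-expressing NPY Y1 receptor and cyclic-nucleotide gated channel. Timing: compound incubation 1 h at room temperature, readout 45 min post-stimulation. Signal: fluorescence, membrane potential probe.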
NPY-Y1 PAM-ag: potentiates or activates human NPY-Y1 receptor; NPY-Y1 expressing cells, potentiator/agonist activation; activation, % at 3.6 µM; 220,000 compounds, 0.37% hits; in the data active = activation above about 33%, passing the limit was not always enough;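 note: cells stimulated with NPY at EC10 then isoproterenol at EC100; 0% = low agonist plus stimulus and 100% = saturating agonist plus stimulus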
NPY2 pot ag: human NPY-Y2 potentiation or agonism, primary screen | activation, % at 3.6 µM | 220,000 compounds, 0.45% hits | AID 1359 | cells expressing NPY-Y2, potentiator/agonist read-out; in the data active = activation above about 27%;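 note: cells stimulated with NPY near EC25 plus isoproterenol at EC100; 0% = vehicle plus submaximal agonist and 100% = vehicle plus saturating agonist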
Starred values were filed as active, the others as inactive; nt = no result shown. Shown are actives, neighbours in structure and some others; about 2.6% of the full set was active somewhere.

SMILES	NPY Y2 blocker	MT stabilizer	b-catenin transl	NPY-Y1 antag	NPY-Y1 PAM-ag	NPY2 pot ag
Cc1cc(Cl)c(OCCOCCN2CCCCC2)c(Br)c1	3.3	2.0	nt	3.6	9.7	-5.1
N#CC1=C(SCC(=O)c2ccc(Br)cc2)NC2=C(C(=O)CCC2)C1c1ccco1 (centres undefined)	5.8	31.7*	46.7	6.5	9.3	-14.9
CCOC(=O)Cc1csc(/N=C/c2c(O)n(-c3ccccc3C(F)(F)F)c(=O)c3ccccc23)n1	0.7	2.9	-4.5	-2.7	9.1	-9.2
COc1ccc2c(c1)c(=O)c(Br)c(C)n2Cc1ccccc1	25.0*	2.9	1.2	2.1	-9.5	-7.4
C[C@H]1CC[C@H]2C(=O)N3[C@H](c4cccc(N5CCCC5=O)c4)[C@@H](C)CC[C@H]3C(=O)N2[C@@H]1c1cccc(N2CCCC2=O)c1	-0.3	1.4	-3.8	-5.4	0.1	-0.3
OC(CNCCNc1ncccc1C(F)(F)F)COc1ccc(F)cc1 (centres undefined)	nt	nt	0.2	nt	86.0*	61.4*
CCCCCCCC#Cc1ccccc1/C=N/S(=O)c1ccc(C)cc1 (centres undefined)	1.2	4.6	nt	0.3	1.2	8.6
COc1ccccc1NC(=O)Cc1noc(CSc2cccc[n+]2[O-])n1	-1.4	2.6	0.3	3.5	11.2	-5.2
CCC(C)(C(=O)NC1CCCCC1)N(CC1CCCO1)C(=O)Cc1cccs1 (centres undefined)	nt	2.9	nt	21.5*	-0.4	4.9
CCC(C)(C(=O)NC1CCCCC1)N(C(=O)Cc1cccs1)c1ccccc1 (centres undefined)	17.2*	3.6	-2.0	33.9*	-37.4	-7.6
COc1cc(-c2onc3ccc(Br)cc23)cc(OC)c1OC	nt	7.7*	32.6	-2.8	3.8	-11.4
Cc1cccc(-n2c3nc(=O)[nH]c(=O)c-3cc3cc([N+](=O)[O-])ccc32)c1	1.9	10.0	2.5	1.5	-7.6	-15.3
CCc1cc2c(=O)c(-c3ccc4c(c3)OCCO4)c(C)oc2cc1OS(C)(=O)=O	2.0	10.9*	1.8	0.4	-4.8	-0.1
Cc1ccc(S(=O)(=O)/N=C(\CCl)N2CCOCC2)cc1	1.9	4.5	6.1	6.1	-3.4	-8.6
CCOc1ccc(C(=O)c2cc([N+](=O)[O-])ccc2N2CCOCC2)cc1	14.3	14.9*	36.6	20.1	-19.4	-1.1
O=C(NC1CCCCC1)C(c1ccco1)N(Cc1cccs1)C(=O)Cn1nnc2ccccc21 (centres undefined)	42.0*	3.1	1.5	51.0*	-36.7	0.4
COc1cc(OC)cc(C(=O)NC(=S)Nc2ccc(NC(=O)c3ccco3)cc2)c1	2.1	1.8	-3.9	0.4	-17.8	-12.0
CCN(c1ccccc1)S(=O)(=O)c1ccc(N)c(OC)c1	8.2	22.4*	111.3*	-0.8	-5.4	-10.0
Cc1cccc(C(=O)N/N=C/c2cc(Br)c(Br)o2)c1	4.5	10.6*	nt	1.4	-28.6	-3.3
CCOC(=O)CSC(C)C(=O)Nc1nnc(C(C)C)s1 (centres undefined)	0.4	3.3	-1.6	-1.4	15.2	-1.9
CCC(C)(C(=O)NC1CCCC1)N(Cc1cccs1)C(=O)Cc1cccs1 (centres undefined)	38.4*	2.1	1.8	37.0*	-30.4	7.9
O=C(O)c1cc([N+](=O)[O-])ccc1N1CCCCC1	-0.1	2.4	1.7	2.2	-33.7	-13.5
CCOc1ccc(NS(=O)(=O)c2cc(NC(=O)c3ccc(C)cc3)ccc2Cl)cc1	9.6	20.7*	24.3	4.9	-13.8	-3.0
COc1ccc(OC)c(-n2c(-c3cc(-c4ccc(F)cc4)n[nH]3)n[nH]c2=S)c1	1.8	2.0	-1.8	0.8	-23.5	1.8
c1ccc(CN2CCC(Nc3nc(-c4cccs4)nc4ccccc34)CC2)cc1	nt	32.4	29.1	21.1*	4.3	29.2
SMILES	NPY Y2 blocker	MT stabilizer	b-catenin transl	NPY-Y1 antag	NPY-Y1 PAM-ag	NPY2 pot ag
O=C(Nc1nccs1)c1ccc(S(=O)(=O)NCC2CCCCC2)cc1	3.8	1.6	-2.0	-15.7	42.1*	29.4
CC1CC(C)CN(c2oc(-c3ccco3)nc2C#N)C1 (centres undefined)	27.4*	1.3	1.4	23.6*	-32.9	2.7
N#Cc1c(Oc2ccc3ccccc3c2)sc(C(=O)c2ccccc2)c1N	0.3	3.4	1.0	4.7	-4.3	-8.1
O=[N+]([O-])c1cccc(-c2nc(-c3cccs3)c(-c3cccs3)[nH]2)c1	-3.9	1.6	0.2	-6.8	31.8	25.5
COC(=O)CNC(c1ccccc1)c1cc(C)ccc1NC(=O)c1cccc(Cl)c1 (centres undefined)	17.2*	2.4	-0.6	28.4*	-27.1	-6.0
Cc1ccc(NC(=O)Cc2nnc(SCC(=O)c3ccc(Br)cc3)n2C)cc1	0.6	1.6	nt	-3.3	1.1	17.8
O=C1/C(=C\c2ccc3ccccc3c2)CCCc2ccccc21	4.5	30.1*	50.0*	7.3	-3.4	-21.5
CNc1nc(SC)nc2ccccc12	nt	4.2	0.6	5.4	-5.0	-4.9
CN(NC(=O)c1ccc(Cl)cc1)c1nc(-c2ccccc2)nnc1C(F)(F)F	5.3	2.2	-0.3	2.7	1.9	5.8
C=CC(=O)NC(NC(=O)C=C)c1ccccc1F	nt	nt	0.8	nt	9.1	-7.1
Cc1ccc(N2CCC(N3CCN(C4CCCCC4)C(CCO)C3)CC2)cc1 (centres undefined)	nt	2.7	1.6	-0.6	-23.4	-16.7
O=C(O)Cc1cn(Cc2ccc(F)cc2)c2ccccc12	nt	2.1	-0.2	-2.5	11.5	-1.4
S=c1[nH]nc(COc2ccccc2)n1/N=C/c1ccncc1	nt	1.2	-5.4	10.5	-0.8	3.6
CC1CC(=O)NN=C1c1ccc(NCCO)c([N+](=O)[O-])c1 (centres undefined)	77.6*	3.6	1.7	77.8*	-85.1	-45.5
COCCCn1c(SCc2ccc(OC)cc2)nc2cc(OC)c(OC)cc2c1=N	2.6	1.7	nt	9.5	4.9	-0.6
CNc1nc2c(c(=O)[nH]c(=O)n2C)n1CCOC	1.9	2.2	-3.6	-3.2	-6.4	-7.2
CCCCNCc1cc(Cl)c(OCCC)c(OCC)c1	1.3	1.2	-17.4	5.0	-18.2	0.2
COc1ccc(Oc2ccc(-c3ccn[nH]3)cc2)cc1	nt	nt	0.2	nt	-11.9	5.2
O=C(CSc1nc2ccccc2s1)N/N=C/c1ccc(C(=O)O)cc1	nt	1.1	-5.0	5.1	4.4	3.4
CCOC(=O)C1CCCN(CC(O)COc2ccc(OC)cc2C(C)(C)C)C1 (centres undefined)	2.3	2.3	-1.6	-5.2	41.2*	48.8*
CCN(CC)c1ccc(/C=C(/C#N)c2nc3ccccc3[nH]2)c(OC(C)C)c1	2.0	60.3*	nt	0.9	40.3	15.9
Cc1nc(/C=C/c2ccccc2)[nH]c(=O)c1-c1ccccc1	2.0	9.2*	25.6	8.3	-4.6	-1.9
CCOC(=O)C1CCCN(C(=O)c2cnn3c(C(F)(F)F)cc(-c4ccccc4)nc23)C1 (centres undefined)	18.8*	2.7	-1.1	22.5*	-53.2	-23.9
